Test results: BindingDB's records for doi:10.1021/jm0600794 (University of Innsbruck, 2006)

Biological target: T1, Glucocorticoid receptor (Homo sapiens, UniProt P04150)
T1 sequence (P04150 whole entry): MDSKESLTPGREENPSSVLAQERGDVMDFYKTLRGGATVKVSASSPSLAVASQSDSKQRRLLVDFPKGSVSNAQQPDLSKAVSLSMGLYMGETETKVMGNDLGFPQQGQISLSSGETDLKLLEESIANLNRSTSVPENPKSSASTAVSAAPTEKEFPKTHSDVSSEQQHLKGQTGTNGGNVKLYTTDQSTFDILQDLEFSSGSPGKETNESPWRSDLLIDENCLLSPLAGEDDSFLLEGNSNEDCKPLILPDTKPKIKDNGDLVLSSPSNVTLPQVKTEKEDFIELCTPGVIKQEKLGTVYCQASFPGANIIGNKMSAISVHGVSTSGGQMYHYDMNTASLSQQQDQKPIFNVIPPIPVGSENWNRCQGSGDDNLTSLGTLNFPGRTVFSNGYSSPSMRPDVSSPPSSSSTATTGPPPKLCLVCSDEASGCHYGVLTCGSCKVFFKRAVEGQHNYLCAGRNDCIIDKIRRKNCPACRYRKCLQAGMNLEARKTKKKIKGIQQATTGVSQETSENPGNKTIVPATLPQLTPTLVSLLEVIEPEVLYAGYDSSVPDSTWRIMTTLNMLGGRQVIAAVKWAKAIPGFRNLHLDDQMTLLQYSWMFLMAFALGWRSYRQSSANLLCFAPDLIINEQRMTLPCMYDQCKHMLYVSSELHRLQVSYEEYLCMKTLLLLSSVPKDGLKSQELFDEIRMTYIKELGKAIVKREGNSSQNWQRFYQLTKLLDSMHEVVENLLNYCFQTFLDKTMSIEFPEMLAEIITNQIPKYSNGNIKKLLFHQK
Experiment: Inhibition of GR-mediated transactivation of galactosidase reporter gene in HEK293 cells expressing 11betaHSD1
In short: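 HEK-293 cells transfected with pMMTV-LacZ, pCMV-LUC, GR, 11β-HSD1 and H6PDH plasmids. After 6 h, washed into steroid-free medium, then 24 h with 250 nM cortisone and graded inhibitor. β-Galactosidase normalized to luciferase, as % of steroid-only control. IC50 from four independent experiments, means ± SD.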

For `CC(=O)OC1CC[C@]2(C)C3=C(C(=O)C[C@H]2C1(C)C)[C@]1(C)CCC(C(C)CCC(=O)O)[C@@]1(C)CC3=O` (stereo partly drawn) [4-((5R,10S,13R,14R)-3-acetoxy-4,4,10,13,14-pentamethyl-7,11-dioxo-2,3,4,5,6,7,10,11,12,13,14,15,16,17-tetradecahydro-1H-cyclopenta[a]phenanthren-17-yl)pentanoic acid], the IC50 was 2090 nM.
